Data set [1] is described as follows: Antioxidant activity assessed as DPPH radical scavenging activity incubated in dark for 20 mins. It is filed as functional. The essentials: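 Compound stock 1 mM in DMSO; 2–20 μL portions made up to 40 μL with DMSO and added to 1.96 mL of 0.1 mM DPPH. Held at RT for 20 min in the dark, then absorbance read at 517 nm. DPPH alone served as control. % radical scavenging = (control − test)/control × 100.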

The nature of data set [2]: Cytotoxicity against MDCK1 cells assessed as decrease in cell viability after 24 hrs by MTT assay. It is filed as cell-based. The conditions noted are these: Canis lupus familiaris, MDCK1, 24 h. In outline: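 MDCKI cells seeded at 1×10^4 per well, exposed 24 h to 0, 5, 10, 25, 50 μM (in DMSO/PBS). MTT (5 mg/mL working solution) added for 3 h at 37°C, then stop solution; OD read at 570 nm. Viability expressed as percent of untreated control after blank subtraction; IC50 reported. Means ± S.D. of three independent experiments.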
On the technique in general: Formazan colour is commonly taken as a measure of viable cells.

Data set [3] concerns MDCK1. Nature of the data set: Inhibition of calcium oxalate monohydrate crystal binding to MDCK1 cell surface at 10 uM preincubated for 3 hrs followed by calcium oxalate monohydrate crystal addition measured after 30 mins by phase contrast microscopy. Conditions: Canis lupus familiaris. In kind it is functional, cell-based. The essentials: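 MDCKI cells (5×10^5 per well) cultured 24 h in complete medium, pretreated 3 h with 0, 1 or 10 μM, washed with PBS, then exposed 30 min to COM crystals (100 μg/mL medium). Unbound crystals removed by five washes with plain DMEM. Adherent crystals counted by phase-contrast microscopy in 15 random high-power fields per well.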

Data set [4] has as its system MDCK1. Kind of data set: Downregulation of alpha-enolase expression in membrane fractions of MDCK1 cells at 50 uM after 3 hrs by Western blot method. In kind it is functional, cell-based. Conditions: Canis lupus familiaris. In outline: (§1)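 MDCKI cells seeded at 5×10^5 per well and treated with 50 μM for 3 h. Cytosolic fraction extracted with PIPES/EDTA/0.02% digitonin buffer for 10 min at 4°C. Membrane fraction taken from the pellet in SDS/Tris pH 6.8 buffer. Whole lysate prepared separately. 30 μg protein per lane on 7.5% gel; blots probed for annexin A1, HSP90 and α-enolase, with β-actin as loading control. Bands read by ECL densitometry. Mean ± SEM, n=3.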

For data set [5], the system named is MDCK1. Nature of the data set: Upregulation of HSP90 expression in cytosolic fractions of MDCK1 cells at 50 uM after 3 hrs by Western blot method. Conditions: Canis lupus familiaris. In kind it is functional, cell-based. In outline:
as §1
On the technique in general: In western blotting, separated proteins are transferred to a membrane and probed.

Data set [6] relates to MDCK1. Nature of the data set: Downregulation of AxA1 expression in membrane fractions of MDCK1 cells at 50 uM after 3 hrs by Western blot method. In kind it is functional, cell-based. Conditions: Canis lupus familiaris. The essentials: as §1
For data set [7], the system named is Drosophila melanogaster. Kind of data set: Inhibition of calcium oxalate crystallization in Oregon R Drosophila melanogaster malpighian tubule model at 100 uM preincubated with test compound alone for 20 mins followed by addition of calcium oxalate along with test compound measured after 1 hr by DIC microscopy. It is filed as functional. The essentials: (§2)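 Malpighian tubules dissected from wild-type Oregon R female flies. Tubules preincubated in iPBS with 100 μM for 20 min, then given 100 μM plus Na-oxalate for 1 h, with solutions renewed every 15 min. Controls received oxalate alone. The first 600 μm of anterior tubule imaged by DIC birefringence. Crystal number and area measured with ImageJ. n=12 per group; means ± SE.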

For data set [8], the system named is MDCK1. Kind of data set: Inhibition of calcium oxalate monohydrate crystal binding to MDCK1 cell surface preincubated for 3 hrs followed by calcium oxalate monohydrate crystal addition measured after 30 mins by phase contrast microscopy. The conditions noted are these: Canis lupus familiaris. In kind it is functional, cell-based. The essentials:
(§3)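 MDCKI cells seeded at 5×10^5 per well and cultured for 24 h. Pretreated at 0–50 μM for 3 h (concentration series), or at 25 or 50 μM for 1, 3 or 6 h (time course). Cells then washed and exposed to COM crystals (100 μg/mL) for 30 min, followed by five washes with plain medium. Adherent crystals counted by phase-contrast microscopy in 15 random high-power fields, ×400.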

For data set [9], the system named is MDCK1. Kind of data set: Downregulation of HSP90 expression in membrane fractions of MDCK1 cells at 50 uM after 3 hrs by Western blot method. In kind it is functional, cell-based. Conditions: Canis lupus familiaris. The essentials:
as §1

In data set [10] the test system is MDCK1. Kind of data set: Increase in intracellular AxA1 expression in MDCK1 cells at 50 uM after 3 hrs by laser scanning confocal microscopic method. Conditions: Canis lupus familiaris. It is filed as functional, cell-based. The essentials: (§4)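 MDCKI cells grown overnight on collagen-coated chamber slides and treated ± 50 μM for 3 h. Fixed in 4% paraformaldehyde. Intracellular staining done with 0.2% Triton permeabilization; surface staining done without permeabilization. Rabbit anti-annexin A1 applied overnight at 4°C, then Alexa Fluor 488 anti-rabbit secondary. Nuclei counterstained with TOTO-3. Imaged by confocal microscopy, 63× oil objective.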

Data set [11] is described as follows: Effect on total alpha-enolase expression in MDCK1 cells at 50 uM after 3 hrs by Western blot method. In kind it is ADME, cell-based, Canis lupus familiaris. Conditions: dog, mdck1, 3 h. The essentials: as §1
For data set [12], the system named is Drosophila melanogaster. Kind of data set: Inhibition of calcium oxalate crystal size in Oregon R Drosophila melanogaster malpighian tubule model at 100 uM preincubated with test compound alone for 20 mins followed by addition of calcium oxalate along with test compound measured after 1 hr by DIC microscopy. It is filed as functional. In outline:
as §2

In data set [13] the test system is MDCK1. Kind of data set: Upregulation of alpha-enolase expression in cytosolic fractions of MDCK1 cells at 50 uM after 3 hrs by Western blot method. It is filed as functional, cell-based. The conditions noted are these: Canis lupus familiaris. The essentials:
as §1

The nature of data set [14]: Cytotoxicity against MDCK1 cells assessed as decrease in cell viability up to 155 +/- 4 uM after 24 hrs by MTT assay. In kind it is cell-based, Canis lupus familiaris. The conditions noted are these: dog, mdck1, 24 h.
Data set [15] relates to MDCK1. Nature of the data set: Upregulation of AxA1 expression in cytosolic fractions of MDCK1 cells at 50 uM after 3 hrs by Western blot method. It is filed as functional, cell-based. Conditions: Canis lupus familiaris. In outline:
as §1

Data set [16] can be described thus: Inhibition of AxA1 expression in MDCK1 cell surface at 50 uM after 3 hrs by laser scanning confocal microscopic method relative to control. In kind it is functional. Conditions: Canis lupus familiaris, MDCK1, 3 h. In outline: as §4
Data set [17] in a line: Effect on total HSP90 expression in MDCK1 cells at 50 uM after 3 hrs by Western blot method. It is filed as ADME, cell-based, Canis lupus familiaris. The conditions noted are these: dog, mdck1, 3 h. The essentials:
as §1

A short description of data set [18]: Inhibition of cell surface associated calcium oxalate monohydrate crystal levels in MDCK1 cells preincubated for 3 to 6 hrs followed by calcium oxalate monohydrate crystal addition measured after 30 mins by phase contrast microscopy relative to control. It is filed as functional, Canis lupus familiaris. In outline: as §3
Data set [19] relates to Drosophila melanogaster. Nature of the data set: Inhibition of total calcium oxalate crystal area in Oregon R Drosophila melanogaster malpighian tubule model at 100 uM preincubated with test compound alone for 20 mins followed by addition of calcium oxalate along with test compound measured after 1 hr by DIC microscopy. It is filed as functional. The essentials:
as §2

The nature of data set [20]: Effect on total AxA1 expression in MDCK1 cells at 50 uM after 3 hrs by Western blot method. It is filed as ADME, cell-based, Canis lupus familiaris. Conditions: dog, mdck1, 3 h. The essentials: as §1

pEC50, pIC50: −log10 of the molar value. Active and inactive are the calls of the source. The rule behind the calls is not given here.

For the molecule `O=C1O[C@H]([C@@H](O)CO)C(O)=C1O` [ASCORBIC ACID], the pEC50 (in general, the negative decadic logarithm of the EC50, by convention in mol/L) in [1] was 4.35.

As for `O=C(O)c1cc(O)c(O)c(O)c1` [GALLIC ACID], in [1], the pEC50 is 5.52. In addition, in data set [2], the pIC50 – broadly, −log10 of the IC50, conventionally taken in molar units – was 4.47. Also, in the data set with MDCK1 [3], the inhibition (usually how much of the control response was suppressed) is “Active”.

For `COC(=O)[C@]1(O)C[C@@H](O)[C@@H](O)[C@H](O)C1`, the outcome in data set [1] was inactive. Further, the pIC50 in data set [2] was 3.92.

With `COC(=O)[C@]1(O)C[C@@H](OC(=O)c2cc(O)c(O)c(O)c2)[C@@H](OC(=O)c2cc(O)c(O)c(O)c2)[C@H](OC(=O)c2cc(O)c(O)c(O)c2)C1`, the outcome in the data set with MDCK1 [4], in the data set on MDCK1 [5], with MDCK1 [6], in the data set with MDCK1 [9], in the data set with MDCK1 [10] and in the data set on MDCK1 [13] was Active. Besides, in the data set with MDCK1 [15], the outcome was Active. Further, in data set [1], the pEC50 is 4.96. The inhibition entry in the data set with Drosophila melanogaster [7], in the data set with Drosophila melanogaster [12] and in the data set with Drosophila melanogaster [19] was “Active” in each case. Further, in the data set with MDCK1 [8], the inhibition result was “Dose-dependent effect”. Moreover, the Activity entry in [11], in [14], in data set [17] and in data set [20] was “Non-Toxic” in each case. For the same molecule, in [16], the inhibition at 50 µM turned out to be 50%. For the same molecule, in data set [18], the “inhibition (INH)” value is listed as 50%.

Source of the values: ChEMBL document CHEMBL4043284, “The Synthesized Plant Metabolite 3,4,5-Tri-O-Galloylquinic Acid Methyl Ester Inhibits Calcium Oxalate Crystal Growth in a Drosophila Model, Downregulates Renal Cell Surface Annexin A1 Expression, and Decreases Crystal Adhesion to Cells” (J Med Chem, 2018).
